The test system of experiment [1] is HeLa. Briefly: Antiproliferative activity against human HeLa cells incubated for 48 hrs by MTT assay. The experiment is classed as functional, cell-based. The essentials: (§1)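 Cells kept at 37 °C in humidified 5% CO2: MDA-MB-231, MCF-7, HeLa and HCT116 in RPMI-1640; PC-3 in DMEM/F12; both media had 10% FBS. Compounds came from 60 mM DMSO stocks diluted in medium. At 70–80% confluence, cells got fresh medium with compound for 48 h at 37 °C, with 0.1% DMSO as negative control. MTT (5 mg/mL stock) was added for 4 h, and formazan was dissolved in DMSO and read at 570 nm. % inhibition was taken relative to control, IC50 was fitted, and data are mean ± SD of three independent experiments in duplicate.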
(Formazan colour is commonly taken as a measure of viable cells.)

The subject of experiment [2] is MDA-MB-231. Briefly: Antiproliferative activity against human MDA-MB-231 cells incubated for 48 hrs by MTT assay. The experiment is classed as functional, cell-based. The note with it: MDA-MB-231, 48 h. Summed up: as §1
Experiment [3] concerns PC-3. Briefly: Antiproliferative activity against human PC3 cells incubated for 48 hrs by MTT assay. The experiment is classed as functional, cell-based. To be noted: PC-3, 48 h. The essentials:
as §1

Experiment [4] has as its system MCF7. Put plainly: Antiproliferative activity against human MCF7 cells incubated for 48 hrs by MTT assay. The format is functional, cell-based. The note with it: MCF7, 48 h. The essentials: as §1
The subject of experiment [5] is HCT-116. Put plainly: Antiproliferative activity against human HCT116 cells incubated for 48 hrs by MTT assay. The experiment is classed as functional, cell-based. The note with it: HCT-116, 48 h. The essentials:
as §1

The target of experiment [6] is CDK2/Cyclin A2 (Homo sapiens, UniProt P24941). Briefly: Inhibition of CDK2/cyclin A2 (unknown origin) using histone H1 and ATP as substrate incubated for 40 mins by kinase-glo luminescence assay. The format is protein-complex assay. For orientation: Kinase-Glo reads ATP consumption through a luciferase reaction.
Experiment [7] deals with CDK2/Cyclin A2 (Homo sapiens) (UniProt P24941+P20248). Put plainly: Inhibition of CDK2/cyclin A2 (unknown origin) using histone H1 and ATP as substrate at 1 uM incubated for 40 mins by kinase-glo luminescence assay relative to control. The format is protein-complex assay. The essentials: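 Recombinant CDK2/cyclin A2 (0.2 µg/mL) was run with 0.1 mg/mL histone H1 and 10 µM ATP in 40 mM Tris pH 7.4, 10 mM MgCl2, 0.1 mg/mL BSA and 1 mM DTT, for 40 min at 30 °C. Compound was tested at 1 µM final, with 1% DMSO final. Remaining ATP was quantified by Kinase-Glo Plus luminescence, which is inversely related to kinase activity.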

By IC50 is commonly meant the concentration that gives 50% inhibition. A low value points to higher potency. Take `COc1ccc2nc(Nc3nc(Nc4ccc(S(N)(=O)=O)cc4)ncc3F)sc2c1`: the 50% inhibitory concentration (IC50) is 13 µM in experiment [1]; 26.6 µM in experiment [2]; > 50 µM in experiment [3]; > 50 µM in experiment [4]; 11.5 µM in experiment [5].
Regarding `Cc1ccc2nc(Nc3nc(Nc4ccc(S(C)(=O)=O)cc4)ncc3F)sc2c1`, the IC50 is 17.2 µM in experiment [1]; 14.3 µM in experiment [2]; > 50 µM in experiment [3]; > 50 µM in experiment [4]; 9.18 µM in experiment [5].
With `CS(=O)(=O)c1ccc(Nc2ncc(F)c(Nc3nc4ccc(F)cc4s3)n2)cc1`, the IC50 in experiment [1] is > 50 µM; in experiment [2] it was 8.9 µM; in experiment [3] it was > 50 µM; in experiment [4], > 50 µM; in experiment [5] it was > 50 µM.
By inhibition is commonly meant the share of the control response that was lost under treatment. A low value points to a weak effect. On to `CS(=O)(=O)c1ccc(Nc2ncc(F)c(Nc3nc4ccccc4s3)n2)cc1`, for which the IC50 in experiment [1] worked out at 3.17 µM; in experiment [2] it was 4.98 µM; in experiment [3] it was 2.83 µM; in experiment [4], 6.88 µM; in experiment [6] it was 12.7 nM; in experiment [5], 3.27 µM. The molecule also had an inhibition in experiment [7] of 95%.
Regarding `COc1cccc(Nc2ncc(C)c(Nc3nc4ccccc4s3)n2)c1`, the IC50 in experiment [1], in experiment [2], in experiment [3], in experiment [4] and in experiment [5] was > 50 µM in each case.
Consider `Cc1ccc2nc(Nc3nc(Nc4ccc(S(N)(=O)=O)cc4)ncc3F)sc2c1`, for which the IC50 in experiment [1] is 1.89 µM; in experiment [2] it was 6.39 µM; in experiment [3], 4.96 µM; in experiment [4] it was 24.5 µM; in experiment [6], 21.4 nM; in experiment [5], 1.46 µM. The molecule also returned an inhibition in experiment [7] of 92%.
With `Cc1cnc(Nc2ccc(S(C)(=O)=O)cc2)nc1Nc1nc2ccccc2s1`, the IC50 was 0.46 µM in experiment [1]; 14.8 µM in experiment [2]; > 50 µM in experiment [3]; 6.55 µM in experiment [4]; 37.8 nM in experiment [6]; 0.76 µM in experiment [5]. The inhibition in experiment [7] was determined as 90%.
Regarding `Cc1ncc(-c2ccnc(Nc3ccc(S(C)(=O)=O)cc3)n2)n1C(C)C` [AZD-5438], the IC50 stood at 0.73 µM in experiment [1]; 7.2 µM in experiment [2]; 0.36 µM in experiment [3]; 10.7 µM in experiment [4]; 0.47 µM in experiment [5].
With `Cc1cnc(Nc2ccc(S(N)(=O)=O)cc2)nc1Nc1nc2ccc(Cl)cc2s1`, the IC50 was determined as 3.73 µM in experiment [1]; 9.42 µM in experiment [2]; 5.4 µM in experiment [3]; 8.43 µM in experiment [4]; 2.52 µM in experiment [5]. Further, the inhibition in experiment [7] turned out to be 90%.
On to `CS(=O)(=O)c1ccc(Nc2nccc(Nc3nc4ccc(Cl)cc4s3)n2)cc1`, for which the IC50 is 1.4 µM in experiment [1]; > 50 µM in experiment [2]; > 50 µM in experiment [3]; > 50 µM in experiment [4]; 1.35 µM in experiment [5].
In the case of `CS(=O)(=O)c1ccc(Nc2nccc(Nc3nc4ccccc4s3)n2)cc1`, the IC50 in experiment [1] worked out at 11.3 µM; in experiment [2], 5.91 µM; in experiment [3], 1.71 µM; in experiment [4] it was 10.6 µM; in experiment [5], 8.37 µM. In addition, the inhibition in experiment [7] came to 80%.
Regarding `Cc1cnc(Nc2ccc(S(C)(=O)=O)cc2)nc1Nc1nc2ccc(Cl)cc2s1`, the IC50 in experiment [1] turned out to be 4.18 µM; in experiment [2], 5.9 µM; in experiment [3], 13.4 µM; in experiment [4], 4.32 µM; in experiment [5], 2.5 µM. Also, the inhibition in experiment [7] was 81%.
As to `Cc1ccc2nc(Nc3ccnc(Nc4ccc(S(C)(=O)=O)cc4)n3)sc2c1`, the IC50 in experiment [1] is 2.3 µM; in experiment [2] it was 4.44 µM; in experiment [3], > 50 µM; in experiment [4], > 50 µM; in experiment [5] it was 1.75 µM. Moreover, in experiment [7], the inhibition stood at 77%.
For the molecule `Cc1cnc(Nc2ccc(S(N)(=O)=O)cc2)nc1Nc1nc2ccc(F)cc2s1`, the IC50 is 3.46 µM in experiment [1]; 7.58 µM in experiment [2]; 6.98 µM in experiment [3]; > 50 µM in experiment [4]; 2.01 µM in experiment [5].
Take `CS(=O)(=O)c1ccc(Nc2ncc(F)c(Nc3nc4ccc(Cl)cc4s3)n2)cc1`: the IC50 is > 50 µM in experiment [1]; 11.1 µM in experiment [2]; > 50 µM in experiment [3]; > 50 µM in experiment [4]; 20.7 µM in experiment [5].
As to `Cc1cnc(Nc2ccc([N+](=O)[O-])cc2)nc1Nc1nc2ccccc2s1`, the IC50 is 34.3 µM in experiment [1]; 22.5 µM in experiment [2]; > 50 µM in experiment [3]; > 50 µM in experiment [4]; 6.33 µM in experiment [5].
As for `COc1ccc(Nc2ncc(C)c(Nc3nc4ccccc4s3)n2)cc1`, the IC50 in experiment [1], in experiment [2], in experiment [3], in experiment [4] and in experiment [5] was > 50 µM each time.
Regarding `Cc1cnc(Nc2cccc(F)c2)nc1Nc1nc2ccccc2s1`, the IC50 in experiment [1] was 16.3 µM; in experiment [2], > 50 µM; in experiment [3], > 50 µM; in experiment [4] it was > 50 µM; in experiment [5], 27.8 µM.
As for `COc1ccc2nc(Nc3nc(Nc4ccc(S(C)(=O)=O)cc4)ncc3F)sc2c1`, the IC50 in experiment [1] came out at 25.4 µM; in experiment [2] it was 4.74 µM; in experiment [3], 1.27 µM; in experiment [4], 5.85 µM; in experiment [5], 2.63 µM.
`Cc1cnc(Nc2ccc(F)cc2)nc1Nc1nc2ccccc2s1`: the IC50 in experiment [1], in experiment [2], in experiment [3], in experiment [4] and in experiment [5] was > 50 µM in each case.
Turning to `Cc1cnc(Nc2ccc(S(C)(=O)=O)cc2)nc1Nc1nc2ccc(F)cc2s1`, the IC50 in experiment [1] was > 50 µM; in experiment [2], > 50 µM; in experiment [3], > 50 µM; in experiment [4] it was 3.26 µM; in experiment [5], 24 µM.
Take `COc1ccc2nc(Nc3nc(Nc4ccc(S(N)(=O)=O)cc4)ncc3C)sc2c1`: the concentration for half-maximal inhibition (IC50) in experiment [1] is 36.7 µM; in experiment [2] it was > 50 µM; in experiment [3], > 50 µM; in experiment [4] it was > 50 µM; in experiment [5] it was 7.86 µM.
Take `NS(=O)(=O)c1ccc(Nc2nccc(Nc3nc4ccccc4s3)n2)cc1`: the IC50 in experiment [1] is 2.06 µM; in experiment [2] it was 5 µM; in experiment [3], 3.1 µM; in experiment [4] it was 15.3 µM; in experiment [5], 5.17 µM. This molecule gave an inhibition in experiment [7] of 84%.
Turning to `Cc1cnc(Nc2ccc(C(C)C)cc2)nc1Nc1nc2ccccc2s1`, the IC50 in experiment [1], in experiment [2], in experiment [3], in experiment [4] and in experiment [5] was > 50 µM in each case.
For `COc1ccc2nc(Nc3ccnc(Nc4ccc(S(C)(=O)=O)cc4)n3)sc2c1`, the IC50 is 4.13 µM in experiment [1]; 32.7 µM in experiment [2]; 2.7 µM in experiment [3]; > 50 µM in experiment [4]; 2.27 µM in experiment [5].
For the molecule `Cc1cnc(Nc2ccc(N3CCCCC3)cc2)nc1Nc1nc2ccccc2s1`, the IC50 in experiment [1] is 4.34 µM; in experiment [2], 37.2 µM; in experiment [3] it was > 50 µM; in experiment [4] it was > 50 µM; in experiment [5], 18.7 µM.
In the case of `NS(=O)(=O)c1ccc(Nc2ncc(F)c(Nc3nc4ccc(Cl)cc4s3)n2)cc1`, the IC50 in experiment [1] was determined as 8.77 µM; in experiment [2] it was 2.79 µM; in experiment [3], 1.43 µM; in experiment [4], 8.34 µM; in experiment [5], 8.62 µM.
With `Cc1cnc(Nc2ccc(Cl)cc2)nc1Nc1nc2ccccc2s1`, the IC50 in experiment [1], in experiment [2], in experiment [3], in experiment [4] and in experiment [5] was > 50 µM throughout.
With `Cc1ccc2nc(Nc3nc(Nc4ccc(S(N)(=O)=O)cc4)ncc3C)sc2c1`, the IC50 in experiment [1] was 3.28 µM; in experiment [2] it was 9.08 µM; in experiment [3], 2.71 µM; in experiment [4] it was > 50 µM; in experiment [5], 3.87 µM.
Taken in the same sequence, the figures for `COc1ccc2nc(Nc3ccnc(Nc4ccc(S(N)(=O)=O)cc4)n3)sc2c1` were 1.73 µM, 6.24 µM, 3.03 µM, 11 µM and 1.48 µM.
In the case of `CS(=O)(=O)c1ccc(Nc2nccc(Nc3nc4ccc(F)cc4s3)n2)cc1`, the IC50 in experiment [1] is 0.56 µM; in experiment [2], 2.08 µM; in experiment [3], 1.94 µM; in experiment [4], > 60 µM; in experiment [5], 0.86 µM. In experiment [7], this molecule displayed an inhibition of 89%.
`Cc1ccc2nc(Nc3ccnc(Nc4ccc(S(N)(=O)=O)cc4)n3)sc2c1`: the IC50 in experiment [1] turned out to be 0.66 µM; in experiment [2], 3.87 µM; in experiment [3], 1.64 µM; in experiment [4] it was 5.74 µM; in experiment [5], 0.9 µM. Also, in experiment [7], the inhibition stood at 82%.
